The target in test [1] is T1, MIF/CD74 (Macrophage migration inhibitory factor and HLA-DR antigens-associated invariant chain) (Homo sapiens) (UniProt P14174+P04233). The test is described as follows: (§1) Inhibition of human MIF-CD74 binding. In kind it is protein assay. The essentials:
(§2)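 Compounds pre-incubated 30 min at room temperature with biotinylated recombinant human MIF (2 ng/µl), then added to wells overnight at 4 °C. Bound MIF detected with streptavidin-alkaline phosphatase and p-nitrophenyl phosphate, A405 expressed as percent of MIF-alone wells. 10–12 concentrations spanning ~500-fold; at least three independent assays.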

For test [2], the target named is T2, Macrophage migration inhibitory factor (Homo sapiens) (UniProt P14174).
T2 sequence (whole entry): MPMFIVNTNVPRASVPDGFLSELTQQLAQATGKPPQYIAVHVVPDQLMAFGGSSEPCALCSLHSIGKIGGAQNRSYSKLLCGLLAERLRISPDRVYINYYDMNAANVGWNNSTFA
The test is described as follows: (§3) Inhibition of human recombinant MIF tautomerase.

The target in test [3] is T1, MIF/CD74 (Macrophage migration inhibitory factor and HLA-DR antigens-associated invariant chain) (Homo sapiens). The test is described as follows: Inhibition of human MIF-CD74 binding at 10 uM. In kind it is protein assay. Details: scale not given: the % may be the effect or the level left.
In test [4] the target is T3, Macrophage migration inhibitory factor (Homo sapiens, UniProt P14174).
T3 sequence (P14174 whole entry): T2 sequence (whole entry)
The description is as §3.

The target of test [5] is T4, MIF/CD74 (Macrophage migration inhibitory factor and HLA-DR antigens-associated invariant chain) (Homo sapiens, UniProt P04233+P14174).
T4 sequence (P14174 whole entry): T2 sequence (whole entry)
T4 sequence (P04233 whole entry): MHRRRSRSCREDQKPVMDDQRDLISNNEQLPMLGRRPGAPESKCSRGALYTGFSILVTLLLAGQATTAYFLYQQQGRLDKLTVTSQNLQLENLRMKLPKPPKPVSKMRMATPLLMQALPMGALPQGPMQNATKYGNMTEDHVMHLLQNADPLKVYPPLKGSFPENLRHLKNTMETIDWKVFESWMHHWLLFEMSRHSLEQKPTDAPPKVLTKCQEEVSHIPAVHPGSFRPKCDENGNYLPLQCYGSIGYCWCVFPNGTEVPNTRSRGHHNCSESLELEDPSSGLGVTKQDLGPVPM
The test is described as §1. In kind it is protein assay. The essentials: as §2

Test [6] has as its target T2, Macrophage migration inhibitory factor (Homo sapiens). In words: Inhibition of human recombinant MIF tautomerase at 10 uM. Details: scale not given: the % may be the effect or the level left.

pIC50: −log10 of the molar value. Calls of active or inactive are those of the source. The rule behind the calls is not given here.

`O=C(Nc1cccc2ccccc12)C(=O)c1c[nH]c2ccccc12`: the result in test [1] was inactive.

As for `CC(=O)Nc1cccc2ccc(-c3cnc4ccccc4c3)nc12`, the result in test [1] was inactive. Consider `COC(=O)C[C@H]1CC(c2ccc(O)cc2)=NO1` (racemic), for which the result in test [2] was inactive. The molecule further yielded an Activity in test [3] of 40%.

As a reminder, the pIC50 is the IC50 on a negative log10 scale, so that one unit is a factor of ten. As to `Oc1csc(Cc2nc(-c3ccc(-c4ccccc4)cc3)cs2)n1`, the pIC50 was 3.52 in test [4] and 4.19 in test [5]. With `O=C(c1cc2ccccc2o1)N1CCc2ccccc21`, the pIC50 in test [5] was 5.40.

Consider `O=C(O)c1cc(-n2cnnc2)ccc1Cl`, for which the result in test [2] was inactive. The pIC50 in test [5] was 3.60. As for `O=c1oc2c(O)c(O)ccc2cc1-c1nc2ccccc2s1`, the result in test [1] was inactive. For `Oc1ccc2c(c1)oc1ccccc12`, the Activity in test [6] was 38%. In addition, the pIC50 in test [5] is 3.05.

`O=C(O)c1cc(-n2cnnn2)ccc1O`: in test [2], the outcome was inactive. Also, the pIC50 in test [5] was 3.26. As to `CC(C)(C)OC(=O)C[C@H]1CC(c2ccc(O)c(F)c2)=NO1` (racemic), the pIC50 in test [4] is 6.26. Turning to `O=c1[nH]nc(-c2cccs2)cc1Cc1ccc(Cl)c(Cl)c1`, the pIC50 was 3.37 in test [4] and 3.60 in test [5]. Take `O=C(O)COc1ccc2occ(C(=O)c3ccccc3)c2c1`: the values for the pIC50 in test [4] and in test [5] were 3.01 and 2.82, respectively. Consider `Ic1cc(-c2ccccc2)ncn1`, for which the outcome in test [1] was inactive. The same measure, in the same setting: then `Cc1cc(C)c2ccc(C3=C(O)c4ccccc4C3=O)nc2c1O`, with “inactive”.

For the molecule `Oc1c(C(Nc2cccc(F)c2)c2ccccn2)ccc2cccnc12` (stereo not given), the pIC50 in test [4] is 3.28; in test [5] it was 5.60. As to `O=c1c2ccc(F)cc2sn1-c1ccc(Cl)cc1`, the outcome in test [1] was inactive. Still for that read-out and setting: then `CC(OC(=O)c1ccc(-c2ccc(O)cc2)cc1)C(=O)NCc1ccccc1` (stereo not given), with “inactive”.

As for `CC(=O)Oc1ccc2nc(-c3cc4ccccc4o3)oc(=O)c2c1`, in test [5], the pIC50 is 5.60. For the molecule `O=C(O)c1cccc(-c2cc[nH]n2)c1`, the Activity in test [6] was determined as 30%. This molecule showed a pIC50 in test [5] of 4.82.

Take `CCOc1cc(/C=C2\Oc3cc(O)ccc3C2=O)ccc1O`: in test [1], the result was inactive. As to `OCc1nc2ccccc2n1Cc1ccc2ccccc2c1`, the outcome in test [1] was inactive. Still for that read-out and setting: under `O=C(O)c1cccc(-n2ccnc2)c1` stands “inactive”. Still for that read-out and setting: under `Cc1ccc(-n2cnc3ccccc3c2=O)cc1Cl` stands “inactive”. Turning to `Oc1ccc(/C=C/c2ccc3cccc(O)c3n2)cc1`, the Activity in test [6] was found to be 40%. This molecule also showed a pIC50 in test [5] of 5.10.

On to `N#C/C(=C\c1ccc(-c2ccccc2)cc1)c1ccccn1`, for which the outcome in test [1] was inactive.

(Values after ChEMBL document CHEMBL1139362, “Discovery of human macrophage migration inhibitory factor (MIF)-CD74 antagonists via virtual screening” (J Med Chem, 2009).)
